# According to PubChem BioAssay:
# Calls of active or inactive are those of the source.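 Rule for the calls, unless noted: active = GFP response above 150% of the DMSO level; inconclusive = fewer than 70 events counted for a yeast strain; inactive = the rest.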
# How the values were obtained:
# [1] = hit retest on RPL19A-GFP reporter strain – cell-based, S. cerevisiae, flow cytometry, cherry picks, mother/daughter gates, confirmation (AID 2270;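 active = GFP response below 50% of the DMSO control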); settings: 3 h, at 10 µM, stronger effect = lower value, 100 = same GFP as DMSO wells
# [2] = yeast TOR pathway reporter LAP4-GFP change – cell-based, cherry picks, flow cytometry, mother/daughter gates, confirmation (AID 2271;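 active = GFP response above 150% of the DMSO control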;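 note: ratio of sample to DMSO plate mean so 100% equals DMSO level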); settings: S. cerevisiae LAP4-GFP strain, 3 h, at 10 µM, stronger effect = higher value, 100 means same as DMSO control
# Method in brief: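 Material: Alexa Fluor 633-labelled Saccharomyces cerevisiae GFP-fusion strain, single-plex | Amount: Yeast cells seeded at OD600 of 0.2 | Buffer or medium: SC growth medium | Schedule: 3 h exposure, 30 °C | Measured by: HT flow cytometry, GFP fluorescence channel | Evaluation: % GFP response vs DMSO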
# [3] = TOR pathway reporter MEP2-GFP, retest of hits – S. cerevisiae, flow cytometry GFP, cherry picks, confirmation (AID 2272;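 active = GFP response above 150% of the DMSO control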;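 note: ratio of well signal to plate DMSO mean so 100% equals DMSO level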); settings: S. cerevisiae MEP2-GFP strain, 3 h, at 10 µM, stronger effect = higher value
# [4] = yeast AGP1-GFP fluorescence change, single-dose – cell-based, flow cytometry, S. cerevisiae, cherry picks, confirmation (AID 2273);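 note: median GFP channel fluorescence over the whole cell population gate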; settings: S. cerevisiae AGP1-GFP strain, 3 h, at 10 µM
# [5] = TOR pathway CIT2 reporter hit retest – S. cerevisiae, GFP fusion, cherry picks, mother/daughter gates, confirmation (AID 2274); settings: S. cerevisiae CIT2-GFP strain, flow cytometry, 3 h, at 10 µM, stronger effect = higher value
# [6] = measured here: daughter cell gate
# [7] = measured here: mother cell gate
# [8] = measured here: daughter cell gate response
# [9] = measured here: mother cell gate response
Compound,GFP response vs DMSO [1],"GFP response vs DMSO [1, 6] [%]","GFP response vs DMSO [1, 7] [%]",GFP response relative to DMSO [2],"GFP response relative to DMSO [2, 8] [%]","GFP response relative to DMSO [2, 9] [%]",GFP response vs DMSO [3],"GFP response, % of DMSO [4]","GFP response, % of DMSO [5]","GFP response, % of DMSO [5, 6] [%]","GFP response, % of DMSO [5, 7] [%]"
O=S(=O)(/N=C(/Sc1ccccc1)c1ccccc1)c1ccccc1,92% (inactive),92.5,89.8,179% (active),152,180,106% (inactive),101% (inactive),84.7% (inactive),88.7,79.2
CCC(C)(C)NC(=O)C(c1cccs1)N(CC1CCCO1)C(=O)Cn1nnc2ccccc21 (stereo unspecified),95.3% (inactive),95.9,94.4,98.9% (inactive),96,99.5,101% (inactive),102% (inactive),101% (inactive),105,102
Cc1ccc(/C=C2\SC(=S)N(CC3CCCO3)C2=O)o1 (stereo unspecified),93.8% (inactive),94.2,93.5,189% (active),167,194,143% (inactive),100% (inactive),98.6% (inactive),97.6,98.2
Cc1ccccc1N1C(=O)CC(Sc2nnc(-c3ccccc3)o2)C1=O (stereo unspecified),94.6% (inactive),92.2,93.2,102% (inactive),101,103,103% (inactive),102% (inactive),97.3% (inactive),97.4,96.8
COC(=O)Cn1cc(/C=C/[N+](=O)[O-])c2ccccc21,101% (inactive),103,100,145% (inactive),146,145,101% (inactive),103% (inactive),106% (inactive),108,103
Cc1c(NC2=C(Cl)C(=O)N(c3ccccc3)C2=O)c(=O)n(-c2ccccc2)n1C,93.5% (inactive),97.3,95.2,97.7% (inactive),104,99.5,99.5% (inactive),103% (inactive),104% (inactive),108,96.8
